Our source for the Activity, selectivity ratio and EC50 values is ChEMBL document CHEMBL1157723, “Synthesis and anti-viral activity of azolo-adamantanes against influenza A virus” (Bioorg Med Chem, 2010).

The test system of one data set is MDCK. Nature of the data set: Cytotoxicity against MDCK cells after 48 hrs by MTT assay. It counts as cell-based, Canis lupus familiaris. To be noted: dog. In short, it runs like this:
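MDCK cells were grown to monolayer in MEM with 5% fetal calf serum and washed with serum-free MEM. Compounds came from 5 mg/ml DMSO stocks as twofold dilutions of 1000–1 µg/ml in MEM, 48 h at 37 °C. After PBS washes, MTT (0.5 mg/ml) was added for 60 min at 37 °C, the deposit dissolved in DMSO and OD read at 535 nm. CTD50 is the concentration reducing viability 50%.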
(In general: Tetrazolium assays rely on reduction of a dye to a coloured formazan, in cell work by metabolically active cells.)

The nature of data set [1]: Selectivity index, ratio of CTD50 for MDCK cells to EC50 for Influenza A virus (A/Puerto Rico/8/34(H1N1)). To be noted: dog, read-out: Selectivity Index. It counts as toxicity, cell-based. The procedure, abridged:
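Ratio of CTD50 (MDCK, MTT after 48 h) to ED50 (PR8 yield in MDCK by hemagglutination end-point titration after 48 h at 36 °C), both from twofold dilution series.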

The next data set has as its system Influenza A virus. Put plainly: Antiviral activity against Influenza A virus (A/Puerto Rico/8/34(H1N1)) infected in MDCK cells assessed as virus yield after 48 hrs end-point dilution method. It counts as functional, organism-based. To be noted: A/Puerto Rico/8/1934(H1N1). The procedure, abridged: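 MDCK monolayers were exposed to serial twofold compound dilutions in MEM with 2 mM arginine, 2 mM glutamine and 2 µg/mL trypsin for 1 h at 37 °C, then infected and cultured 48 h at 36 °C. Supernatant was tested by hemagglutination with 1% chicken erythrocytes (1 h, room temperature) and titre by end-point dilution. ED50 is the concentration decreasing virus production […].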

Values after ≈ are worked out from the molar mass of the structure shown.

The compound `Sc1nnnn1-c1ccccc1` yielded an Activity in the data set with MDCK of 151 µg/mL. Further, the selectivity ratio in data set [1] is below 1. Besides, in the data set with Influenza A virus, the EC50 (usually the concentration that produces a half-maximal response) was above 200 mg/L.

`O=S(=O)([O-])O.c1ccc(-n2n[n+](C34CC5CC(CC(C5)C3)C4)nc2SC23CC4CC(CC(C4)C2)C3)cc1`: the Activity in the data set with MDCK stood at 289 µg/mL. Besides, the selectivity ratio in data set [1] is 5. Further, the EC50 in the data set on Influenza A virus was 57 mg/L.

For `Cc1ncn(C23CC4CC(CC(C(C)N)(C4)C2)C3)n1.Cl.Cl` (stereo unspecified), the Activity in the data set on MDCK worked out at 960 µg/mL. The selectivity ratio in data set [1] stood at 15. Also, in the data set on Influenza A virus, the EC50 was 62 mg/L.

`CCn1n[n+](C23CC4CC(CC(C4)C2)C3)nc1[S-]`: in the data set with MDCK, the Activity was 125 µg/mL. Besides, the selectivity ratio in data set [1] turned out to be 41. Also, the EC50 with Influenza A virus was determined as 3 mg/L (≈ 11.3 µM).

As to `O=c1[nH]nnn1-c1ccccc1`, the Activity in the data set with MDCK is above 1000 µg/mL. For the same compound, in data set [1], the selectivity ratio stood at 3. In addition, the concentration for a half-maximal effect (EC50) with Influenza A virus worked out at 294 mg/L (≈ 1810 µM).

`Cc1nnn(C23CC4CC(CC(C4)C2)C3)n1` had an Activity in the data set on MDCK of 569 µg/mL. For the same compound, the selectivity ratio in data set [1] was 7. Further, the EC50 in the data set on Influenza A virus was 77 mg/L (≈ 353 µM).

Consider `CC(N)C12CC3CC(C1)CC(n1cnc(Cl)n1)(C3)C2.Cl` (stereo unspecified), for which the Activity in the data set with MDCK stood at 140 µg/mL. For the same compound, the selectivity ratio in data set [1] amounted to 9. Moreover, the EC50 in the data set with Influenza A virus came to 15 mg/L.

Take `CC(N)C12CC3CC(C1)CC(n1ncnn1)(C3)C2.Cl` (stereo unspecified): the Activity with MDCK was determined as 423 µg/mL. The selectivity ratio in data set [1] was 18. Also, the EC50 in the data set with Influenza A virus is 23 mg/L.

Consider `O=C(O)c1nn(C23CC4CC(CC(C4)C2)C3)cc1Br`, for which the Activity with MDCK came out at 443 µg/mL. Further, the selectivity ratio in data set [1] is 1. Further, the concentration for a half-maximal effect (EC50) in the data set with Influenza A virus was found to be 300 mg/L (≈ 922 µM).

`CC(N)C12CC3CC(C1)CC(n1cnc([N+](=O)[O-])n1)(C3)C2.Cl` (stereo unspecified) displayed an Activity with MDCK of 131 µg/mL. In addition, the selectivity ratio in data set [1] amounted to 1. Besides, the EC50 in the data set with Influenza A virus amounted to 120 mg/L.

Compound `Cc1nnn(C23CC4CC(CC(N)(C4)C2)C3)n1.Cl` registered an Activity in the data set with MDCK of 213 µg/mL. For the same compound, the selectivity ratio in data set [1] came to 16. Moreover, in the data set on Influenza A virus, the EC50 came out at 13 mg/L.

As to `CCc1nnn(C23CC4CC(CC(N)(C4)C2)C3)n1.Cl`, in the data set on MDCK, the Activity stood at 262 µg/mL. In addition, the selectivity ratio in data set [1] is 10. The EC50 in the data set with Influenza A virus came out at 25 mg/L.

For the compound `CCOC(=O)Cc1nnn(C23CC4CC(CC(N)(C4)C2)C3)n1.Cl`, the Activity in the data set on MDCK was 127 µg/mL. In data set [1], the selectivity ratio was determined as 7. Besides, the EC50 in the data set on Influenza A virus was 18 mg/L.

In the data set on MDCK, `NC1N=NC(Cc2nnn(C34CC5CC(CC(C5)C3)C4)n2)=N1` (stereo unspecified) registered an Activity of 0.18 µg/mL. Also, the selectivity ratio in data set [1] was found to be 2. Moreover, the half-maximal effective concentration (EC50) with Influenza A virus is 0.09 mg/L (≈ 0.3 µM).

In turn, `Cl.NC12CC3CC(C1)CC(n1cncn1)(C3)C2` returned an Activity in the data set with MDCK of 1489 µg/mL. In addition, the selectivity ratio in data set [1] amounted to 12. For the same compound, the half-maximal effective concentration (EC50) in the data set with Influenza A virus turned out to be 123 mg/L.

Consider `Cl.NC12CC3CC(C1)CC(n1cnc(Br)n1)(C3)C2`, for which, in the data set with MDCK, the Activity was found to be 620 µg/mL. The selectivity ratio in data set [1] came out at 6. Moreover, the EC50 with Influenza A virus is 111 mg/L.

`O=C(O)Cc1nnn(C23CC4CC(CC(C4)C2)C3)n1`: in the data set with MDCK, the Activity was above 500 µg/mL. Further, the selectivity ratio in data set [1] is above 7. In the data set on Influenza A virus, the 50% effective concentration (EC50) came out at 71 mg/L (≈ 271 µM).

Compound `CCCCOC(=O)Cc1nnn(C23CC4CC(CC(C4)C2)C3)n1` registered an Activity in the data set with MDCK below 1 µg/mL. Further, the selectivity ratio in data set [1] was below 1. In the data set on Influenza A virus, the EC50 was above 1 mg/L.

For `c1nnn(C23CC4CC(CC(C4)C2)C3)n1`, the Activity in the data set with MDCK stood at 253 µg/mL. For the same compound, the selectivity ratio in data set [1] was determined as 5. Further, the EC50 in the data set on Influenza A virus amounted to 56 mg/L (≈ 274 µM).

Take `Cc1nn(C23CC4CC(CC(C4)C2)C3)c(C)c1N`: in the data set with MDCK, the Activity was 600 µg/mL. Moreover, in data set [1], the selectivity ratio came out at 6. The EC50 with Influenza A virus was 100 mg/L (≈ 408 µM).

Compound `[S-]c1n[n+](C23CC4CC(CC(C4)C2)C3)nn1-c1ccccc1` yielded an Activity in the data set with MDCK of 300 µg/mL. Further, in data set [1], the selectivity ratio was 2. In addition, in the data set with Influenza A virus, the concentration for a half-maximal effect (EC50) worked out at 130 mg/L (≈ 416 µM).

In the data set on MDCK, `Cc1nnn(C23CC4CC(CC(C(C)N)(C4)C2)C3)n1.Cl` (stereo unspecified) yielded an Activity of 242 µg/mL. Also, in data set [1], the selectivity ratio was found to be 30. Also, the EC50 in the data set with Influenza A virus turned out to be 8 mg/L.

The compound `S=c1[nH]nnn1C12CC3CC(CC(C3)C1)C2` came in with an Activity in the data set with MDCK of 167 µg/mL. Also, the selectivity ratio in data set [1] came to 11. In addition, in the data set on Influenza A virus, the EC50 stood at 15 mg/L (≈ 63.5 µM).

Take `OC12CC3CC(C1)CC(n1nn[nH]c1=S)(C3)C2`: in the data set with MDCK, the Activity amounted to 146 µg/mL. Moreover, in data set [1], the selectivity ratio is 18. In addition, the EC50 in the data set on Influenza A virus was 8 mg/L (≈ 31.7 µM).

For the compound `c1nnnn1C12CC3CC(CC(C3)C1)C2`, the Activity in the data set on MDCK was determined as 281 µg/mL. Moreover, the selectivity ratio in data set [1] was 25. Also, in the data set on Influenza A virus, the EC50 amounted to 11 mg/L (≈ 53.8 µM).

Turning to `Cl.NC12CC3CC(C1)CC(n1ncnn1)(C3)C2`, in the data set with MDCK, the Activity came to 552 µg/mL. Also, the selectivity ratio in data set [1] was 25. Besides, in the data set on Influenza A virus, the EC50 was 22 mg/L.

Turning to `Clc1ncn(C23CC4CC(CC(C4)C2)C3)n1`, the Activity in the data set on MDCK was 583 µg/mL. In data set [1], the selectivity ratio stood at 10. Also, in the data set on Influenza A virus, the EC50 worked out at 59 mg/L (≈ 248 µM).

In the case of `OC12CC3CC(C1)CC(N=C=S)(C3)C2`, in the data set with MDCK, the Activity was above 500 µg/mL. The selectivity ratio in data set [1] was above 3. Besides, the EC50 with Influenza A virus is 150 mg/L (≈ 717 µM).

Turning to `CCc1nnn(C23CC4CC(CC(C(C)N)(C4)C2)C3)n1.Cl` (stereo unspecified), the Activity in the data set with MDCK came to 299 µg/mL. For the same compound, in data set [1], the selectivity ratio is 50. Also, the 50% effective concentration (EC50) with Influenza A virus is 6 mg/L.

For the compound `c1ncn(C23CC4CC(CC(C4)C2)C3)n1`, the Activity with MDCK turned out to be 358 µg/mL. The selectivity ratio in data set [1] is 5. The EC50 in the data set on Influenza A virus is 77 mg/L (≈ 379 µM).

As for `CCOC(=O)Cc1nnn(C23CC4CC(CC(C4)C2)C3)n1`, the Activity with MDCK was above 1000 µg/mL. In addition, the selectivity ratio in data set [1] came out at 4. For the same compound, the EC50 in the data set with Influenza A virus was 232 mg/L (≈ 799 µM).

As for `CC(N)C12CC3CC(CC(C3)C1)C2` (stereo unspecified) [RIMANTADINE], the Activity with MDCK is 60 µg/mL. The selectivity ratio in data set [1] came to 12. Moreover, in the data set on Influenza A virus, the EC50 was found to be 5 mg/L (≈ 27.9 µM).
